Measurements from ChEMBL document CHEMBL1122496, “A new class of nonhormonal pregnancy-terminating agents. Synthesis and contragestational activity of 3,5-diaryl-s-triazoles” (J Med Chem, 1983).

Experiments:
[1] = test system: Cricetinae gen. sp.; assay: (§1) Pregnancy-terminating activity in hamster when administered sc; assay type: functional; settings: Cricetinae gen. sp., sc; read-out: ED50
[2] = test system: Cricetinae gen. sp.; assay: Pregnancy-terminating activity in hamster when administered perorally; assay type: functional, Cricetulus griseus; settings: po
[3] = test system: Rattus norvegicus; assay: Pregnancy-terminating activity in rat when administered sc; assay type: functional
How it was run: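 Pregnant rats were dosed once daily for 5 consecutive days, from day 6 to day 10. Compound was given in sesame oil containing 20% benzyl benzoate to groups of 5–30 animals at three to six dose levels.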

[4] = test system: Rattus norvegicus; assay: Pregnancy-terminating activity in rat when administered po; assay type: functional
[5] = test system: Cricetinae gen. sp.; assay: as §1; assay type: functional, Cricetulus griseus
How it was run: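 Pregnant hamsters were dosed daily for 5 consecutive days, from day 4 to day 8. Compound was given in sesame oil with 20% benzyl benzoate to groups of 5–30 animals at three to six dose levels. ED50 is the dose that ended pregnancy in half of the animals.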

[6] = Solubility in sesame oil containing 20% of benzyl benzoate; assay type: physicochemical
[7] = test system: Rattus norvegicus; assay: Pregnancy-terminating activity in Rat when administered sc; assay type: functional
How it was run: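 Pregnant rats were dosed once daily for 5 consecutive days, from day 6 to day 10. Compound was given in sesame oil containing 20% benzyl benzoate to groups of 5–30 animals at three to six dose levels. ED50 is the dose that terminated pregnancy in 50% of the animals.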

SMILES | ED50 [1] [mg/kg] | ED50 [2] [mg/kg] | also measured
Cc1ccccc1-c1nc(-c2ccc(N(C)C)cc2)n[nH]1 | 10 | – | –
Cc1cccc(-c2n[nH]c(-c3ccccc3)n2)c1 | > 20 | – | –
CCc1ccccc1-c1n[nH]c(-c2ccc(OC)cc2)n1 | 0.15 | 5 | –
Cc1cc(Cl)ccc1-c1n[nH]c(-c2ccccc2)n1 | 0.14 | 4 | –
CCOc1cccc(-c2n[nH]c(-c3ccccc3CC)n2)c1 | 0.04 | 4 | ED50 [3]: 0.3 mg/kg; ED50 [4]: > 10 mg/kg
c1ccc(-c2nc3n(n2)Cc2ccccc2-3)cc1 | – | – | ED50 [5]: 3.5 mg/kg; Solubility [6]: ~ 30 mg ml-1; ED50 [7]: 1.8 mg/kg
c1ccc(-c2nc3n(n2)CCc2ccccc2-3)cc1 | – | – | ED50 [5]: 1 mg/kg; Solubility [6]: ~ 100 mg ml-1; ED50 [7]: 16 mg/kg
Cc1ccc(C)c(-c2n[nH]c(-c3ccccc3)n2)c1 | > 10 | – | –
Cc1ccccc1-c1n[nH]c(-c2ccc(-c3ccccc3)cc2)n1 | 10 | – | –
CCc1ccccc1-c1n[nH]c(-c2cc(OC)cc(OC)c2)n1 | 10 | – | –
CCc1ccccc1-c1n[nH]c(-c2cccc(F)c2)n1 | 0.4 | > 5 | –
COc1cccc(-c2n[nH]c(-c3ccccc3CO)n2)c1 | 0.08 | 15 | –
C=CCOc1cccc(-c2nc(-c3ccccc3C)n[nH]2)c1 | 0.15 | 5 | –
Cc1ccccc1-c1n[nH]c(-c2ccc(F)cc2)n1 | 3.5 | – | –
COc1cccc(-c2n[nH]c(-c3ccc(C)cc3C)n2)c1 | 0.04 | 10 | ED50 [3]: 0.6 mg/kg; ED50 [4]: > 10 mg/kg
Cc1ccc(Cl)cc1-c1n[nH]c(-c2ccccc2)n1 | 1.2 | – | –
COc1cccc(-c2n[nH]c(-c3cccc(C)c3)n2)c1 | 15 | – | –
c1ccc(-c2nc3c4ccccc4ccn3n2)cc1 | 0.25 | – | Solubility [6]: ~ 10 mg ml-1; ED50 [7]: 2.5 mg/kg
CCCCc1ccccc1-c1n[nH]c(-c2cccc(OC)c2)n1 | 12 | 10 | –
CCc1ccccc1-c1n[nH]c(-c2cccc(C)c2C)n1 | 2 | – | –
COc1cccc(-c2n[nH]c(-c3ccccc3C=O)n2)c1 | 0.1 | 10 | –
Cc1ccccc1-c1n[nH]c(-c2ccc(Cl)cc2)n1 | 4 | – | –
CCc1ccccc1-c1n[nH]c(-c2ccc(OC)c(OC)c2)n1 | 0.05 | > 5 | –
CCc1ccccc1-c1n[nH]c(-c2cccc(OC)c2OC)n1 | 10 | – | –
CCc1ccccc1-c1n[nH]c(-c2cccc(-c3ccccc3)c2)n1 | 10 | 10 | –
COc1ccc(C)c(-c2n[nH]c(-c3ccccc3)n2)c1 | > 10 | – | –
